The text below walks through data of article PMC7127420 (European Journal of Medicinal Chemistry, 2008).

For orientation: IC50 means the concentration at which inhibition is half-maximal. What is called EC50 is the midpoint of the concentration-response curve. Broadly, the CC50 is the concentration at which the toxic effect on the cells reaches its halfway point.

Like-named read-outs stand apart in the source and are kept apart here.

Data set [1] has as its system HIV-1(IIIB). Description: Inhibition of HIV-1. The data set is classed as cell-based, Human immunodeficiency virus type 1. The conditions noted are these: relative to 8.
For the next data set, the target named is recombinant HIV-2 RT (Human immunodeficiency virus type 2 subtype A, UniProt P04584). Description: Anti-reverse transcriptase assay, HIV-2 RT. The data set is classed as biochemical, HIV-2(ROD). Summed up: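 Recombinant RT derived from HIV-2(ROD). Substrate was [8-3H]dGTP (2.5 μM) on poly(C).oligo(dG)12–18 (0.1 mM), with inhibitor at various concentrations. Incubated 37 °C for 30 min, then stopped with yeast RNA and trichloroacetic acid in Na4P2O7 and held on ice 30 min. Acid-insoluble radioactivity was counted; IC50 was the concentration giving 50% inhibition of RT activity.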

Data set [2] concerns HIV-1(IIIB). As to conditions: ref [1], cited from earlier work; for EC50: read-out: EC50 HIV-1(IIIB), CEM cells.
Another data set has as its system HIV-2(ROD). As to conditions: read-out: EC50 HIV-2(ROD); CEM cells; racemic mixture; ref [1]; cited from earlier work.
The test system of data set [3] is human T-lymphocyte (CEM) cells. The conditions noted are these: mock-infected CEM cells; racemic mixture; ref [1]; cited from earlier work.
Data set [4] relates to human T-lymphocyte (CEM) cells. Description: Cytostatic activity in mock-infected CEM cells. The data set is classed as cell-based. As to conditions: concentration required to reduce mock-infected CEM cell viability by 50%. The essentials:
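Mock-infected CEM cell cultures were run alongside the HIV-infected CEM cultures. CC50 was the compound concentration inhibiting CEM cell proliferation by 50%.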

Sequence of recombinant HIV-2 RT (P04584 613-1171 limits assumed): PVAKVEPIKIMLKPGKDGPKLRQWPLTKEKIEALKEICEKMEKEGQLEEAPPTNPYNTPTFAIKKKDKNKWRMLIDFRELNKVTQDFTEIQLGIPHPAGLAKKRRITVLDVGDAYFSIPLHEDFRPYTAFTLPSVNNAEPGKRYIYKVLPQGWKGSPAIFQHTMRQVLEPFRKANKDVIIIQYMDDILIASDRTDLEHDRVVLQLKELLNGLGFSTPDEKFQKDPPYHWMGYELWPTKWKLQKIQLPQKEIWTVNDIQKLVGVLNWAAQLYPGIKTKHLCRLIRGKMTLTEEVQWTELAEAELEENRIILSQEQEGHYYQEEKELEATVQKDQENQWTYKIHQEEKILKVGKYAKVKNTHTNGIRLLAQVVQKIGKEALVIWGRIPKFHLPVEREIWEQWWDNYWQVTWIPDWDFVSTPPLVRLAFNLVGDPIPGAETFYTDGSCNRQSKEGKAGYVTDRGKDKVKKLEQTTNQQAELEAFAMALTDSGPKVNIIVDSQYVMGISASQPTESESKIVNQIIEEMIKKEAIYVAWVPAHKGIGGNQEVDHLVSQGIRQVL
Sequence of recombinant HIV-2 RT (P04584 613-1051 partner limits assumed): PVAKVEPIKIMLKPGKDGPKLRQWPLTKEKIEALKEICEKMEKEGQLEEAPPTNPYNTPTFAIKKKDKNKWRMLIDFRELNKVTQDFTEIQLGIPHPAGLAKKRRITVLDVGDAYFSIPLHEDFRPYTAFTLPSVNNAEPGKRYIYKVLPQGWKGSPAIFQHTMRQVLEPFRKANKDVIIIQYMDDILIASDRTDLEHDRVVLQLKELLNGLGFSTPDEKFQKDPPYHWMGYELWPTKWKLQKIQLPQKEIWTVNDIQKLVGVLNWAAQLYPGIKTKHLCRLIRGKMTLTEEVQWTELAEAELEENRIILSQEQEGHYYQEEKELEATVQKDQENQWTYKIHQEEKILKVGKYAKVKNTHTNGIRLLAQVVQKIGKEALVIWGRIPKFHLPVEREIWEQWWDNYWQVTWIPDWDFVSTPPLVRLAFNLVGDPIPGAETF

As for `Cc1cc(C)nc(N2C(=O)CSC2CC23CC4CC(CC(C4)C2)C3)n1` (stereo not shown) [Compound 12, 2-Adamantan-1-ylmethyl-3-(2,6-methylpyrimidin-2-yl)-thiazolidin-4-one], the “fold reduction in antiviral potency (anti-HIV-1)” value in the data set on HIV-1(IIIB) [1] is 13 fold. For the compound `O=C1CSC(c2c(F)cccc2F)N1CC12CC3CC(CC(C3)C1)C2` (stereo not shown) [Compound 28, 3-Adamantan-1-ylmethyl-2-(2,6-difluorophenyl)-thiazolidin-4-one], the IC50 on recombinant HIV-2 RT is over 600 µM. Consider `Cc1cc(C)nc(N2C(=O)CSC2C23CC4CC(CC(C4)C2)C3)c1` (stereo not shown) [Compound 7, 2-adamantan-1-yl-3-(4,6-dimethylpyridin-2-yl)-thiazolidin-4-one], for which the EC50 in the data set on HIV-1(IIIB) [2] is 0.35 ± 0.175 µM; in the data set with HIV-2(ROD), over 12 µM. Besides, the CC50 in data set [3] was 42 ± 8.1 µM. As to `O=C1CSC(c2c(Cl)cccc2Cl)N1CC12CC3CC(CC(C3)C1)C2` (stereo not shown) [Compound 24, 3-Adamantan-1-ylmethyl-2-(2,6-dichlorophenyl)-thiazolidin-4-one], the IC50 at recombinant HIV-2 RT was at least 600 µM.

As for `Cc1cc(C)nc(N2C(=O)CS[C@@H]2C23CC4CC(CC(C4)C2)C3)c1` (single isomer, unassigned; (+)) [7 (R enantiomer), (+)-2-adamantan-1-yl-3-(4,6-dimethyl-pyridin-2-yl)-thiazolidin-4-one, reference compound], the IC50 at recombinant HIV-2 RT is over 600 µM. The EC50 in the data set with HIV-1(IIIB) [2] is 0.178 µM. In the case of `Cc1cc(C)nc(N2C(=O)CSC2C23CC4CC(CC(C4)C2)C3)c1` (single isomer, unassigned) [levo isomer], the “fold less active than the (+)-isomer (anti-HIV-1 activity)” value in the data set on HIV-1(IIIB) [2] is “more than 60 fold”. Consider “2-Adamantan-1-ylmethyl-3-(2-dimethylaminoethyl)-thiazolidin-4-one [Compound 20]”, for which the midpoint of cytotoxicity in data set [4], the CC50, lay at 43 ± 20.1 µM. Consider `O=C1CSC(c2c(Cl)cccc2Cl)N1CCC12CC3CC(CC(C3)C1)C2` (stereo not shown) [Compound 25, 3-(2-Adamantan-1-ylethyl)-2-(2,6-dichlorophenyl)-thiazolidin-4-one], for which, on recombinant HIV-2 RT, the IC50 is over 600 µM.

Consider `Cc1ccnc(N2C(=O)CSC2C23CC4CC(CC(C4)C2)C3)n1` (stereo not shown) [Compound 10, 2-Adamantan-1-yl-3-(4-methylpyrimidin-2-yl)-thiazolidin-4-one], for which the “fold reduction in antiviral potency (anti-HIV-1)” value with HIV-1(IIIB) [1] came out at 6 fold. With `O=C1CSC(c2c(F)cccc2F)N1CCC12CC3CC(CC(C3)C1)C2` (stereo not shown) [Compound 29, 3-(2-Adamantan-1-ylethyl)-2-(2,6-difluorophenyl)-thiazolidin-4-one], the IC50 at recombinant HIV-2 RT was at least 600 µM.
